# Source: PMC9616052 (Archiv der Pharmazie, 2022)
# Like-named read-outs stand apart in the source and are kept apart here. Where a SMILES comes first, the peptide text is derived from it.
# Assays:
# Assay type in all cases: biochemical
# caspase-2 (Casp2) = molecular target: T1, caspase-2 (Casp2) (Homo sapiens, UniProt P42575); experiment: Fluorometric enzyme inhibition assay, Casp2
# T1 sequence (P42575 170-333 limits assumed): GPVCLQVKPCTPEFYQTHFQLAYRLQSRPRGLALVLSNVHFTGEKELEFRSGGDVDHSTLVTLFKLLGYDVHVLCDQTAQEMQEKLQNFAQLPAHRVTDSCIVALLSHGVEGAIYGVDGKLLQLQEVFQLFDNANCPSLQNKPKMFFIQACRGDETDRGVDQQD
# T1 sequence (P42575 348-452 limits assumed): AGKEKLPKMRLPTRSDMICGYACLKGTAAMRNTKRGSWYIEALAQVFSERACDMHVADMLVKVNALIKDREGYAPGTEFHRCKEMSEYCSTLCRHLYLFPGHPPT
# How it was run: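 In-house recombinant Casp2 in 100 mM MES pH 6.5, 150 mM NaCl, 0.1% CHAPS, 1.5% sucrose, 10 mM DTT. […] 384-well: 20 nM enzyme, 10 μM substrate, duplicate. 96-well: 5 nM, 25 μM, triplicate. AFC fluorescence (ex 400/em 505 nm) at 37 °C, 40 min point. Four-parameter IC50 fit, converted by Cheng–Prusoff.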
# [1] = molecular target: T2, circularly permutated caspase-2 (cpCasp2) (Homo sapiens, UniProt P42575); experiment: Fluorometric enzyme inhibition assay, cpCasp2
# T2 sequence (P42575 1-452): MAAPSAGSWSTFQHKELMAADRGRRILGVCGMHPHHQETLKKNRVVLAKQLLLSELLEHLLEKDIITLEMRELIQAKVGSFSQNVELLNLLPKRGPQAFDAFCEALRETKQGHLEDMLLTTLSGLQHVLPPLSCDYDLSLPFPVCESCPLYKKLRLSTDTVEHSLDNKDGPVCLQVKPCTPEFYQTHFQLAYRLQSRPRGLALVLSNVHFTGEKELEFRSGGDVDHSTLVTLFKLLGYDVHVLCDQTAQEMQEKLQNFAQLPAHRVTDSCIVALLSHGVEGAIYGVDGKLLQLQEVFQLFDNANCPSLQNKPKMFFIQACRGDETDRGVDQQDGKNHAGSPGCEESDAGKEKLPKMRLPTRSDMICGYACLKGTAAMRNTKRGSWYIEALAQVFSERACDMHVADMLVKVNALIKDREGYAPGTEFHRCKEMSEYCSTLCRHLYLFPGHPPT
# caspase-3 (Casp3) = molecular target: T3, caspase-3 (Casp3) (Homo sapiens, UniProt P42574); experiment: Fluorometric enzyme inhibition assay, Casp3; details: SEM
# T3 sequence (P42574 29-175 limits assumed): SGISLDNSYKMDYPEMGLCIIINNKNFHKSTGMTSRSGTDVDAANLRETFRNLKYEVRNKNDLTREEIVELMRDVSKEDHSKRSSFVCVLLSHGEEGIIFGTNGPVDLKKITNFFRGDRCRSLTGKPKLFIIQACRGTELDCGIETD
# T3 sequence (P42574 176-277 limits assumed): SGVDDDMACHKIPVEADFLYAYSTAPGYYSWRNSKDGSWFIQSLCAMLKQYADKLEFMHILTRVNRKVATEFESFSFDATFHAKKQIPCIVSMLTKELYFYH
# How it was run: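 Recombinant Casp3 produced in house, 2 nM/well, in 100 mM HEPES pH 7.0, 150 mM NaCl, 0.1% CHAPS, 1.5% sucrose, 10 mM DTT. Preincubated with DMSO-diluted test compound 5 min, 37 °C. AcDEVD-AFC (Km 7.6 μM) at 5 μM (384-well, duplicate) or 10 μM (96-well, triplicate). Fluorescence ex 400/em 505 nm at 37 °C, 40 min reading. Four-parameter IC50 converted to Ki via Cheng–Prusoff.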
Ki (caspase-2 (Casp2); SEM) [µM],Ki ([1]; SEM) [µM],Ki (caspase-3 (Casp3)) [µM],Ki (caspase-2 (Casp2)) [µM],Ki [1] [µM],SMILES
20,20.9,0.224,–,–,"CC(=O)NCCCC[C@H](NC(=O)[C@@H](NC(=O)[C@@H](NC(C)=O)[C@@H](C)O)C(C)C)C(=O)N[C@H](C=O)CC(=O)O [compound 30, (4S,7S,10S,13S)-10-(4-Acetamidobutyl)-13-formyl-4-[(R)-1-hydroxyethyl]-7-isopropyl-2,5,8,11-tetraoxo-3,6,9,12-tetraazapentadecan-15-oic acid] (Ac-TVK(Ac)D-aldehyde)"
–,–,9.55,> 100,–,"CC(=O)NCCCC[C@H](NC(=O)[C@@H](NC(C)=O)C(C)C)C(=O)N[C@H](C=O)CC(=O)O [compound 31, (S)-3-{(S)-6-Acetamido-2-[(S)-2-acetamido-3-methylbutanamido]hexanamido}-4-oxobutanoic acid] (Ac-Val-Lys(Ac)-Asp-aldehyde)"
0.0331,0.0646,0.0603,–,–,"CC(=O)N[C@H](C(=O)N[C@@H](CC(=O)O)C(=O)N[C@H](C(=O)N[C@@H](C)C(=O)N[C@H](C=O)CC(=O)O)[C@@H](C)O)[C@@H](C)O [compound 55, (4S,7S,10S,13S,16S)-7-(Carboxymethyl)-16-formyl-4,10-bis[(R)-1-hydroxyethyl]-13-methyl-2,5,8,11,14-pentaoxo-3,6,9,12,15-pentaazaoctadecan-18-oic acid] (Ac-TDTAD-aldehyde)"
–,–,5.75,–,> 100,"CC(=O)N[C@H](C(=O)N1CCC[C@H]1C(=O)N[C@H](C=O)CC(=O)O)C(C)C [compound 17, (S)-3-[(S)-1-(Acetyl-L-valyl)pyrrolidine-2-carboxamido]-4-oxobutanoic acid] (Ac-Val-Pro-Asp-aldehyde)"
